This data set can be described thus: Toxicity liver stage against HepG2, at 10uM. The settings on record: human, HepG2-A16-CD81EGFP cells; read-out: INHIBITION
The format is cell-based. Details: test concentration 10 uM, cell line HepG2-A16-CD81EGFP. Summed up: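 Uninfected HepG2-A16-CD81EGFP cells, 3 × 10^3 per well, 1536-well, plated on prespotted compound at 10 μM final, parasite-free screening media added to match infected plates; puromycin 10 μM positive, DMSO 0.5% negative; run in parallel with 48 h PbLuc assay at 37 °C, 5% CO2; viability by CellTiter-Glo luminescence, normalized to controls.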
Take `C[C@@H](O)CNC(=O)c1nc(Cc2c(Cl)cccc2Cl)no1`: the cytotoxicity at 10 µM was 0.483%.

Consider `COc1cc(C)nc(N2CCN(C(=O)c3cccc(C#N)c3)CC2)n1`, for which the cytotoxicity at 10 µM is -3.54%.

As for `COc1ccc(-c2cc(N)on2)cc1OC`, the cytotoxicity at 10 µM is -9.85%.

On to `O=C(CCOc1ccccc1)NS(=O)(=O)Cc1ccccc1`, for which the cytotoxicity at 10 µM was -1.48%.

Regarding `O=C(COCc1nc(-c2ccncc2)no1)N1CCCCCC1`, the cytotoxicity at 10 µM is -8.83%.

In the case of `CN1CC2(CCN(C(=O)CCc3nc4cccnc4n3C)C2)OC1=O` (configuration not stated), the cytotoxicity at 10 µM amounted to 1.56%.

`CCN(CC(=O)NC(C)C)C(=O)C(C)(C)c1ccc2c(c1)OCCO2`: the cytotoxicity at 10 µM was -2.79%.

`CCO[C@@H]1CO[C@@]2(CCCN(S(=O)(=O)c3ccccc3)C2)C1`: the cytotoxicity at 10 µM was -77.2%.

For the molecule `Cc1c(NC(=O)CN2CCC(Oc3cnccn3)CC2)cnn1C`, the cytotoxicity at 10 µM is -4.68%.

With `CSc1ccc(-c2nc(CN3CCC(CN)C3)c(C)o2)cc1` (configuration not stated), the cytotoxicity at 10 µM was -2.65%.

Take `CC(O)CN1CC2(CCC1=O)CCN(C(=O)c1cnn(C)c1)CC2` (configuration not stated): the cytotoxicity at 10 µM is 3.74%.

Turning to `CN(C)c1ncc(-c2cncn2CCc2ccc3c(c2)OCCO3)cn1`, the cytotoxicity at 10 µM is -1.04%.

With `Cc1cc(C)n(C2CCCN(C(=O)CCOc3ccccc3F)C2)n1` (configuration not stated), the cytotoxicity at 10 µM was -6.19%.

Consider `CCN1CCc2c(cccc2NC(=O)CN(C)C2CCSC2)C1` (configuration not stated), for which the cytotoxicity at 10 µM was -47%.

On to `O=C1CCCCN1c1cccc(CNC2CCCC2)c1`, for which the cytotoxicity at 10 µM turned out to be 6.86%.

Consider `CCc1cc(=O)[nH]c2nnc(SCC(=O)N3CCC(C)CC3)n12`, for which the cytotoxicity at 10 µM is -5.43%.

`Cc1occc1C(=O)N1CCCC2(CCN(CCN3CCCC3)C2=O)C1` (configuration not stated): the cytotoxicity at 10 µM was -9.18%.

For `c1cncc(CN2CCC3(CC2)CC(c2cccnc2)CO3)c1` (configuration not stated), the cytotoxicity at 10 µM stood at 0.851%.

Consider `CC(Nc1cccc2c1OCCO2)C(=O)NC(N)=O` (configuration not stated), for which the cytotoxicity at 10 µM was determined as 2.76%.

As to `CCc1[nH]ncc1C(=O)N1CCN(c2nc(C)cc(OC)n2)CC1`, the cytotoxicity at 10 µM came out at 3.51%.

On to `CCC(C)[C@H](N)c1nnc(SCC(=O)Nc2ccc(Br)cc2)o1` (some centres not stated), for which the cytotoxicity at 10 µM was -3.48%.

As to `O=C(CN1CCN(CC(O)C2CC2)CC1)NCc1ccc(F)cc1` (configuration not stated), the cytotoxicity at 10 µM was -0.084%.

For `CN(C)[C@@H]1CN(C(=O)CCc2ccccc2)[C@@H]2CCCO[C@H]12`, the cytotoxicity at 10 µM is -3.02%.

On to `CCOc1ncccc1CNC(=O)N1CCC(n2cncn2)CC1`, for which the cytotoxicity at 10 µM was -1.26%.

As for `O=C(C1CCCN1c1ncnc2ccsc12)N1CCSCC1` (configuration not stated), the cytotoxicity at 10 µM worked out at 3%.

Turning to `CSCC(=O)N1CCCC(CO)(CC2CC2)C1` (configuration not stated), the cytotoxicity at 10 µM was 4.38%.

As to `O=C(Cc1ccsc1)N1C[C@@H]2COC[C@]2(COCc2cccnc2)C1`, the cytotoxicity at 10 µM worked out at 2.98%.

As to `Cc1nc([C@@H]2C[C@@H]3CCN(C(=O)Cc4ccsc4)C[C@H]3O2)no1`, the cytotoxicity at 10 µM turned out to be 1.85%.

For `CC(=O)N1CCC2(CCN(S(=O)(=O)c3ccccc3)CC2)C1`, the cytotoxicity at 10 µM was -2.83%.

With `COc1ccc(CN2CC(O)CN(C(=O)c3ccccc3)CC2=O)cc1` (configuration not stated), the cytotoxicity at 10 µM amounted to 0.331%.

As to `CCc1nccn1CCC(=O)N1CC[C@H](CO)[C@H](O)C1`, the cytotoxicity at 10 µM is -1.2%.

On to `CCc1nc2n(n1)CC(NCc1nc(Cc3ccccc3)no1)CC2` (configuration not stated), for which the cytotoxicity at 10 µM is 1.06%.

Regarding `CCc1ncc(C(=O)N2CC(Oc3ccccc3Cl)C2)cn1`, the cytotoxicity at 10 µM worked out at 45.7%.

Turning to `CC(C)c1nc(N2CCC(N3CCCCCC3)CC2)c2cnn(C)c2n1`, the cytotoxicity at 10 µM was -135%.

With `CCc1ccc(CN2CCC3(CC2)CC(N2CCN(C)CC2)CO3)cc1` (configuration not stated), the cytotoxicity at 10 µM was -2.88%.

In the case of `CN(C)c1ccc(CC2CCN(c3cnccn3)C2)nn1` (configuration not stated), the cytotoxicity at 10 µM was 2.97%.

On to `COc1cccc(CCC2CCCN(C(=O)c3ccc(OC)o3)C2)c1` (configuration not stated), for which the cytotoxicity at 10 µM came out at 9.9%.

Consider `O=C(O)c1ccccc1-c1c(-c2ccccc2)ncn1CC1CCCO1` (configuration not stated), for which the cytotoxicity at 10 µM worked out at 2.84%.

Consider `CC(C(=O)N(C)C)N1CCc2onc(-c3cccc(F)c3)c2C1` (configuration not stated), for which the cytotoxicity at 10 µM was -6.93%.

On to `c1nc(CN2CCCC(Cc3ccc(NC4CCCC4)nn3)C2)c[nH]1` (configuration not stated), for which the cytotoxicity at 10 µM was determined as 3.6%.

With `CC(C)(CC(=O)N(CC(N)=O)C1CCCC1)c1ccccc1`, the cytotoxicity at 10 µM was -4.95%.

`COCCN(C)C(C(=O)O)c1ccc(C)c(C)c1` (configuration not stated): the cytotoxicity at 10 µM was -9.47%.

As for `Cn1cc(C(=O)NC[C@@H]2OC[C@H]3CN(Cc4ccco4)CC[C@H]32)cn1`, the cytotoxicity at 10 µM is -13.4%.

On to `O=C(NCc1cc[nH]n1)NCC(c1ccc(F)cc1)N1CCOCC1` (configuration not stated), for which the cytotoxicity at 10 µM is -7.77%.

Regarding `CC(c1cccc(S(N)(=O)=O)c1)N(C)CCc1ccccc1` (configuration not stated), the cytotoxicity at 10 µM is -12%.

For the molecule `c1coc(CN2Cc3nccn3CC(Cn3cncn3)C2)c1` (configuration not stated), the cytotoxicity at 10 µM was -7.18%.

Consider `CCOC(=O)CSc1ccc(-c2nc(CC)no2)cn1`, for which the cytotoxicity at 10 µM was -17.1%.

Turning to `CN1CC(C(=O)NC2(c3ccc(Cl)cc3)CCOCC2)CC1=O` (configuration not stated), the cytotoxicity at 10 µM stood at 13.8%.

As to `Cc1cc(Nc2ncccn2)nc(C2CCCN(CCO)C2)n1` (configuration not stated), the cytotoxicity at 10 µM is 1.09%.

Consider `Cc1cnn(C2CCCN(C(=O)CN(C)c3cnccn3)C2)c1` (configuration not stated), for which the cytotoxicity at 10 µM was -8.73%.

With `Cc1nn(C)c(C)c1OCC(=O)NCC(O)c1ccco1` (configuration not stated), the cytotoxicity at 10 µM is -4.71%.

For the molecule `CCOCC1CN(Cc2cnn(C)c2)Cc2ncn(CC3CC3)c21` (configuration not stated), the cytotoxicity at 10 µM turned out to be 2.21%.

For the molecule `CSc1ncccc1C(=O)NCCC(O)c1cccs1` (configuration not stated), the cytotoxicity at 10 µM was -4.68%.

Take `COCC1CN(S(C)(=O)=O)Cc2ncn(CC3CC3)c21` (configuration not stated): the cytotoxicity at 10 µM is 1.68%.

As for `CC1CCN(c2nc3ncc4c(c3c(=O)[nH]2)CC(C)(C)CC4=O)CC1`, the cytotoxicity at 10 µM worked out at 3.49%.

As for `CN(CCc1ncnn1-c1ccccc1Cl)C1CCS(=O)(=O)C1` (configuration not stated), the cytotoxicity at 10 µM amounted to 9.53%.

For `COCCCN1CC2(CCN(Cc3ncc[nH]3)CC2)CC1=O`, the cytotoxicity at 10 µM is -2.89%.

For the molecule `O=C(c1cc2cccc(F)c2[nH]1)N1C[C@@H](O)[C@H](N2CCCC2)C1`, the cytotoxicity at 10 µM was 0.152%.

For the molecule `Cn1cccc1CN1CCC2(CC1)CC(Oc1cccnc1)C2`, the cytotoxicity at 10 µM came to 13.4%.

On to `CCn1ccc(NC(=O)CCc2c(C)noc2C)n1`, for which the cytotoxicity at 10 µM was 7.16%.

Regarding `CCc1nc(CNc2cc(C)nc(-c3cccnc3)n2)cs1`, the cytotoxicity at 10 µM is -63.6%.

Turning to `c1cnnc(N2CCCC(NCc3cccc4c3OCO4)C2)c1` (configuration not stated), the cytotoxicity at 10 µM turned out to be 2.97%.

`COCC1c2nnn(CC3CC3)c2CCN1C(=O)CS(C)(=O)=O` (configuration not stated): the cytotoxicity at 10 µM was -129%.

`c1ccc2c(c1)N(CC1CCOC1)CC21CCN(c2cnccn2)CC1` (configuration not stated): the cytotoxicity at 10 µM was -94.7%.

As to `CC(C)(C)n1cc(C(=O)N2CCN(Cc3ccccc3F)CC2)cn1`, the cytotoxicity at 10 µM is 10.6%.

Consider `CC(=O)Nc1nc(C(=O)N2CCCC2Cn2cccn2)cs1` (configuration not stated), for which the cytotoxicity at 10 µM is -5.42%.

With `CCN(CC)C(=O)c1nnc2ccc(N3CCOCC3)cc2n1`, the cytotoxicity at 10 µM was 5.37%.

Regarding `Cc1cc2cccc(C(=O)N3CC[C@](C)(O)[C@H](C)C3)c2o1`, the cytotoxicity at 10 µM amounted to 4%.

As for `CCc1ncnc2c1CCN(c1ncc(F)cn1)CC2`, the cytotoxicity at 10 µM amounted to 7.86%.

`c1ccc(CNC2CCc3ncnn3C2)nc1` (configuration not stated): the cytotoxicity at 10 µM was -6.69%.

For `CC(C)CC(C)NCc1cccnc1N1CCN(c2ccccn2)CC1` (configuration not stated), the cytotoxicity at 10 µM came out at 0.997%.

As to `O=C(C1=COCCO1)N1CC(Oc2nc3c(Cl)cccc3s2)C1`, the cytotoxicity at 10 µM worked out at 38.2%.

Take `CNC(=O)C(C)(C)NC(=O)c1cc(COc2ccccc2OC)[nH]n1`: the cytotoxicity at 10 µM came out at 1.6%.

With `Cc1cc(CN2CCCC2c2noc(C)n2)no1` (configuration not stated), the cytotoxicity at 10 µM stood at 2.48%.

Turning to `Cn1nnc2cc(C(=O)N3CCCC3Cc3ccccc3)ccc21` (configuration not stated), the cytotoxicity at 10 µM is -14.7%.

On to `O=C(C1CC=CC1)N1CC[C@@H]2O[C@@H](COCC3CCOCC3)CC[C@@H]21`, for which the cytotoxicity at 10 µM is 5.51%.

`CCCNCC1(O)CCCN(Cc2cccc(C)c2)C1=O` (configuration not stated): the cytotoxicity at 10 µM was -19.7%.

On to `Cc1ccc(N2CCC(c3cc(Cc4ccccc4)n[nH]3)CC2)nn1`, for which the cytotoxicity at 10 µM was 3.53%.

As to `COc1cc(-c2n[nH]c(CO)n2)cc(OC)c1OC`, the cytotoxicity at 10 µM was -4.91%.

Consider `c1nc(N2CCOC(Cn3cncn3)C2)c2sccc2n1` (configuration not stated), for which the cytotoxicity at 10 µM was determined as 16.7%.

In the case of `CCC(O)CN1CCN(C(=O)CN(C)c2ccc(Cl)cn2)CC1` (configuration not stated), the cytotoxicity at 10 µM amounted to 0.684%.

Consider `CN(C(=O)CSc1ncc[nH]1)c1ccccc1`, for which the cytotoxicity at 10 µM was 11.1%.

Turning to `O=C(O)c1ccn(-c2ccc(NC(=O)c3ccccc3Cl)cc2)n1`, the cytotoxicity at 10 µM is -140%.

On to `Cc1ccc([C@H]2CN(C(=O)CC3CCC3)C[C@@H]2N)o1`, for which the cytotoxicity at 10 µM came out at 5.89%.

`CCCc1n[nH]c(=O)n1Cc1ccc(OC)cc1`: the cytotoxicity at 10 µM is -130%.

For `Cn1ncc2c1C(COCC1CC1)CN(c1ncc(F)cn1)C2` (configuration not stated), the cytotoxicity at 10 µM stood at 12.1%.

Regarding `CN1CC(Nc2nc3c(cnn3-c3ccccc3)c(=O)[nH]2)CCC1=O` (configuration not stated), the cytotoxicity at 10 µM is -2.75%.

Turning to `CC(C)C(=O)N1CCCC(Cc2ncccn2)C1` (configuration not stated), the cytotoxicity at 10 µM was -2.49%.

Take `OCCOCc1n[nH]c2c1CN(Cc1ccco1)C2`: the cytotoxicity at 10 µM turned out to be 6.71%.

Consider `COc1cccc(CC(=O)NC(C)c2nc3cccnc3n2C(C)C)c1` (configuration not stated), for which the cytotoxicity at 10 µM is -22.6%.

Turning to `Cc1nccc(C2CN(Cc3cc[nH]n3)CCO2)n1` (configuration not stated), the cytotoxicity at 10 µM was -6.92%.

For the molecule `Cc1ccccc1-n1nccc1NC(=O)CCOC(C)C`, the cytotoxicity at 10 µM turned out to be 0%.

Take `Cc1ccc(S(=O)(=O)NC(=O)c2cccc(OCC(N)=O)c2)s1`: the cytotoxicity at 10 µM is -9.55%.

With `Cn1cc(C(=O)Nc2cccc(CCN3CCCC3)c2)ccc1=O`, the cytotoxicity at 10 µM turned out to be 7.76%.

Regarding `O=C(Cc1ccc2c(c1)CCCC2)Nc1cccnc1N1CCSCC1`, the cytotoxicity at 10 µM is 11.4%.

In the case of `CCc1nnc(CNc2ccc(CC(=O)N3CCSCC3)cc2)o1`, the cytotoxicity at 10 µM stood at 7.37%.

With `Cc1nc(C(C)C)sc1C(=O)NS(=O)(=O)c1ccc(C#N)cc1`, the cytotoxicity at 10 µM was -6.94%.
